# KCNK3 inh: human KCNK3 channel inhibitors, primary screen, CHO cells, FluxOR thallium flux, B-score; 340,000 tested, 0.84% active; AID 602410, 2012; FluxOR fluorescence; active compounds read low; Potassium channel subfamily K member 3 (Homo sapiens), O14649; B-score at 10 µM;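 active = B-score under library mean minus 4 SD, starting fluorescence ratio at most library mean plus 5 SD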;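 note: more negative B-score means stronger inhibition of thallium flux through KCNK3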
# Target sequence (O14649 whole entry, looked up): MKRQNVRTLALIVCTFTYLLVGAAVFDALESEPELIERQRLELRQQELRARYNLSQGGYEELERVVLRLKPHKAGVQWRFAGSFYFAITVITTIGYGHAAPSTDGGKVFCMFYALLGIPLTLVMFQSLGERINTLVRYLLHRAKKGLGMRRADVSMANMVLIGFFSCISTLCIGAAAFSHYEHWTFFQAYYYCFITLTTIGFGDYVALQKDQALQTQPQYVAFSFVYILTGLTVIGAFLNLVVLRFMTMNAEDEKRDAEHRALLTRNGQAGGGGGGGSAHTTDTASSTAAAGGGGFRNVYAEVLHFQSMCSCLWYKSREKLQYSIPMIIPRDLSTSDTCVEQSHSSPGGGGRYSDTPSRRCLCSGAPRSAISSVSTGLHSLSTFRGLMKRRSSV
# KCNQ1 inh: inhibitors of human KCNQ1 channel, primary screen, cell-based, thallium flux, high-throughput; CHO-K1 KCNQ1, FluxOR thallium flux fluorescence; active compounds read high; B-score at 10 µM; 310,000 tested, 1.3% active;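 active = compounds whose thallium flux B-score, printed positive for inhibition, exceeds three library SD while starting fluorescence stays within three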;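 note: channel opened by potassium depolarization with thallium stimulus after 20 min compound exposure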
# Cl transport mod: KCC2 cotransporter modulators, thallium flux, primary screen, cell-based, HEK293 KCC2, FluoZin-2 fluorescence, MLSMR; Solute carrier family 12 member 5 (Homo sapiens), Q9H2X9; KCC2 cells, thallium flux FluoZin-2 fluorescence; B-score of Tl+ flux slope (higher = more flux/activation; lower = inhibition) at 10 µM; 190,000 tested, 2.2% active; AID 1456, 2008;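 active = thallium flux slope and its plate-corrected score both differing from the plate sample mean at a set confidence after two filtering rounds, in either direction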;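 note: slope of fluorescence scaled to starting intensity during 10 to 20 s after thallium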
# KCNQ1 act: potentiators or activators of KCNQ1 channel, primary screen, cell-based, thallium flux, high-throughput. Potassium voltage-gated channel subfamily KQT member 1 (Homo sapiens), P51787. B-score at 10 µM. AID 2648, 2010. CHO-K1 KCNQ1, thallium flux FluxOR fluorescence; active compounds read high. 310,000 tested, 0.35% active;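 active = fluorescence ratio B-score, a plate-corrected score, at least three library SD, with initial intensity B-score within 5 SD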
#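 System: Stable KCNQ1 CHO-K1 line | Incubation: 90 min dye loading and 20 min compound exposure, both at room temperature | Measure: Ratio B score | Medium: Assay buffer for compound exposure, DMSO matched across wells | Compound dosing: Single-concentration screen | Probe or stimulus: K+/Tl+ depolarizing stimulus | Measured by: Kinetic FluxOR fluorescence, 10 s baseline plus 110 s post-stimulus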
# KCNK9 block: KCNK9 potassium channel inhibitors, primary screen, HEK293 cells, thallium flux. Potassium channel subfamily K member 9 (Homo sapiens), Q9NPC2. FluxOR thallium flux fluorescence; active compounds read low. B-score at 10 µM. 310,000 tested, 1.2% active. AID 488922, 2010;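 active = ratio B-score over 3 SD below the library mean, with starting fluorescence within 5 SD of its mean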;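 note: negative B-score means less thallium flux so channel inhibition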
# hERG rescue: hERG rescue from dofetilide block, primary screen, cell-based, CHO-hERG, FluxOR thallium flux, dofetilide IC70. 310,000 tested, 0.51% active. dofetilide IC70 present. AID 1511, 2009. Voltage-gated inwardly rectifying potassium channel KCNH2 (Homo sapiens), Q12809. activation (rescue from dofetilide block), less the hit threshold, % at 10 µM;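 active = activation above the mean of controls blocked by dofetilide plus 5 SD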;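 note: thallium influx through hERG after potassium depolarization seen as dye fluorescence rise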
# KCNK9 inh conf: KCNK9 potassium channel inhibitors, confirmation, HEK293 cells, thallium flux, duplicate; shares compounds with KCNK9 block; FluxOR thallium flux fluorescence; inhibition, % at 10 µM; 4,900 tested, 43% active; AID 492992, 2010;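 active = thallium signal inhibited by more than 5 SD of the compound-free buffer control wells, on both duplicate plates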
# Kir2-1 spec: mouse Kir2.1 channel inhibition, confirmation, selectivity assay for KCNK9 modulator project, cell-based, HEK293, thallium flux; inhibition, % at 10 µM; shares compounds with KCNK9 block; Kir2.1 cells, FluxOR thallium flux fluorescence; AID 492993, 2010; 4,900 tested, 4% active;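 active = thallium signal drop more than 5 SD beyond the mean of the no-compound control wells, seen in both duplicate plates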;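 note: signal is fluorescence rise after thallium addition divided by baseline fluorescence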
# HEK293 Tl ctr: thallium flux in non-induced HEK293 cells, confirmation, counter-screen for KCNK9 inhibitor project, cell-based, second counter screen, non-induced KCNK9-HEK293 | shares compounds with KCNK9 block | FluxOR thallium flux | inhibition, % at 10 µM | 4,900 tested, 40% active;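 active = thallium signal drop beyond 5 SD of the untreated control mean, on both duplicate plates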
# Numbers stand for hits; n = inactive; x = not tested or not shown. In the library only some 4.1% were active in any assay of this set; here they are far more common.
SMILES,KCNK3 inh,KCNQ1 inh,Cl transport mod,KCNQ1 act,KCNK9 block,hERG rescue,KCNK9 inh conf,Kir2-1 spec,HEK293 Tl ctr
CCn1c(O)c(C=Nc2ccc(N3CCOCC3)c(Br)c2)c(=O)n(CC)c1=S,n,n,n,n,n,n,x,x,x
CC1CN1P1(=O)OCC(C)([N+](=O)[O-])CO1 (configuration not stated),n,x,x,x,x,x,x,x,x
OC(CN1CC=C(c2ccccc2)CC1)c1ccccc1 (configuration not stated),n,n,x,n,n,n,x,x,x
O=c1[nH]c(=S)n(CCC2=CCCCC2)c(O)c1/C=N/Nc1ccccc1,n,n,n,n,n,n,n,n,25%
CC(C)(C#CC(=O)O)OOC(c1ccccc1)(c1ccccc1)c1ccccc1,n,n,x,n,n,n,n,n,n
CCCCCCOc1ccc(CN2CCN(CC)CC2)cc1,n,n,n,n,n,n,x,x,x
COC(=O)Cn1cc(C(=O)c2ccccc2F)c2ccccc21,n,n,x,n,n,n,x,x,x
Cc1ccccc1NC(=O)c1cc(-c2ccccc2)n(CCCN2CCOCC2)c1C,n,n,n,n,n,n,x,x,x
CC(C)(C)C(=O)N1Cc2ccccc2-n2nncc2C1,n,x,x,x,x,x,x,x,x
C/C(=N\N1CCCCCC1)c1c(O)n(C2CCCCC2)c(=O)[nH]c1=O,n,n,n,n,n,n,x,x,x
Cc1ccc(NC(=O)c2cn(CCC#N)nc2-c2ccc3c(c2)OCCO3)c([N+](=O)[O-])c1,n,n,n,n,n,n,x,x,x
O=C(Cc1ccccc1)N1CCN(Cc2ccc(F)cc2)CC1,n,n,x,n,n,n,x,x,x
COc1cccc(C(=O)C2CCCN(Cc3cccc(C)n3)C2)c1 (configuration not stated),n,n,n,n,n,n,x,x,x
Cc1c(C(=O)c2ccccc2)c2ccccc2n1C,n,n,n,n,n,n,x,x,x
O=C1CC(=O)N(c2cccc(Br)c2)C(=O)N1,n,n,x,n,n,n,x,x,x
FC(F)(F)c1cccc(-n2nnnc2C2(N3CCOCC3)CCCCC2)c1,n,n,n,n,-10,n,42%,n,35%
O=C(Nc1ccc2ccccc2c1)c1nn(C23CC4CC(CC(C4)C2)C3)cc1Br,n,n,x,n,n,n,n,n,n
Cc1cc(O)c(CN2CC=C(c3ccccc3)CC2)cc1C(C)C,n,n,x,n,n,n,n,n,n
CCCCC/C(=N\O)c1c[nH]c2ccccc12,n,n,n,n,-13,n,56%,n,25%
Cc1ccc(/C=C2\C(=O)NC(=S)N(c3ccc(F)cc3)C2=O)o1,n,n,x,n,n,n,x,x,x
Oc1c(Cl)c(Cl)c(Cl)c(Cl)c1Cl,n,n,x,n,n,n,n,n,n
c1ccc2c(c1)CNCc1cnnn1-2,n,x,x,x,x,x,x,x,x
CC(C)C/C(=N/O)c1cn(C)c2ccccc12,n,n,n,n,n,n,x,x,x
COC(=O)C1=C(c2ccc(Cl)c(C(F)(F)F)c2)C[C@@H]2CC[C@H]1N2C(=O)NCCNC(C)=O,n,x,x,x,x,x,x,x,x
O=C(c1ccc(Cl)cc1)C1CCCN(Cc2cccc3cccnc23)C1 (configuration not stated),n,n,n,n,n,n,n,n,n
SMILES,KCNK3 inh,KCNQ1 inh,Cl transport mod,KCNQ1 act,KCNK9 block,hERG rescue,KCNK9 inh conf,Kir2-1 spec,HEK293 Tl ctr
COc1ccccc1N1CCN(C2CCCN(C(=O)COc3ccccc3Cl)C2)CC1 (configuration not stated),n,n,x,n,n,n,n,n,n
CC1CN(c2ccccn2)C(C)CN1C(=O)C(O)(c1ccccc1)c1ccccc1 (configuration not stated),n,x,x,x,x,x,x,x,x
Cc1ccsc1C(=O)C1CCCN(Cc2cccc(-n3cccn3)c2)C1 (configuration not stated),n,n,x,n,n,n,n,n,n
CN1CCCN(C(=O)COc2ccc(Br)cc2)CC1,n,n,x,n,n,n,x,x,x
Cc1ccsc1C(=O)C1CCCN(Cc2cc3ccccc3o2)C1 (configuration not stated),n,n,n,n,n,n,n,n,n
Cc1ccc(CN2CCCC(C(=O)c3sccc3C)C2)o1 (configuration not stated),n,n,x,n,n,n,n,n,n
Fc1ccc(C[n+]2c(-c3ccccc3)cc(-c3ccccc3)cc2-c2ccccc2)cc1,x,6,x,n,-11,n,52%,68%,n
Cc1cccn2c(=O)c3c(nc12)N1CCCCC1C1(C3)C(=O)N(C)C(=O)N(C)C1=O (configuration not stated),n,n,n,n,n,n,x,x,x
COc1cccc(C(=O)C2CCCN(Cc3ccc(F)cc3)C2)c1 (configuration not stated),n,n,x,n,n,n,n,n,n
CCCCC/C(=N/O)c1c(C)[nH]c2ccccc12,n,n,n,n,n,n,x,x,x
CC(=O)OC(C)(C)/C=C/C(=O)[C@](C)(O)[C@H]1[C@H](O)C[C@@]2(C)[C@@H]3CC=C4[C@H](C[C@H](O)C(=O)C4(C)C)[C@]3(C)C(=O)C[C@]12C,n,x,n,x,x,x,x,x,x
Cc1cccc(CN2CCCC(C(=O)c3cccc(OC(C)C)c3)C2)n1 (configuration not stated),n,n,n,n,n,n,n,n,n
CSc1ncc(CN2CCCC(C(=O)c3sccc3C)C2)cn1 (configuration not stated),n,n,n,n,n,n,n,n,n
COc1ccc(-c2cc(=O)oc3c(C)c(OC(C)C(=O)N4C[C@H]5C[C@@H](C4)c4cccc(=O)n4C5)ccc23)cc1 (some centres not stated),n,n,x,n,n,n,x,x,x
O=C1CN(O)C(c2ccccc2)=c2cc(Cl)ccc2=N1,n,n,x,n,n,n,x,x,x
